Experiments:
[1] = biological target: T1, Alpha-1A adrenergic receptor (Homo sapiens, UniProt P35348); test: Agonist activity at human adrenergic alpha1A receptor expressed in CHO cells assessed as calcium mobilization by FLIPR; assay type: functional, cell-based
T1 sequence (P35348 whole entry): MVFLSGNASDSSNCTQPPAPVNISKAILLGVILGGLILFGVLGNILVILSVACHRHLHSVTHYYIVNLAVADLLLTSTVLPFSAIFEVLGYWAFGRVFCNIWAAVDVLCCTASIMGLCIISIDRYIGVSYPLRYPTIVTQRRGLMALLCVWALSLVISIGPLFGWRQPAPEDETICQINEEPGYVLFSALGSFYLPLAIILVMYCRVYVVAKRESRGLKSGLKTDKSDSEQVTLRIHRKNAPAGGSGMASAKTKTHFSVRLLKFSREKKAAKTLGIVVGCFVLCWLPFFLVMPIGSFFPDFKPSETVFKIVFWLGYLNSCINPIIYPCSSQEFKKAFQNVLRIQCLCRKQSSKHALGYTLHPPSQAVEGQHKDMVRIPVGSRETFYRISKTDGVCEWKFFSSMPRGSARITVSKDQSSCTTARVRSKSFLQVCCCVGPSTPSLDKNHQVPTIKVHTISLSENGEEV

[2] = Apparent permeability from apical to basolateral side of MDCK cells expressing MDR1; assay type: ADME, cell-based, Canis lupus familiaris; conditions: dog, MDCK-MDR1
Outline: (§1)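 MDCK cells expressing P-glycoprotein (mdr-1); transcellular flux measured at 10 µM substrate in the apical-to-basolateral and basolateral-to-apical directions, reported as Papp ×10^-6 cm s^-1.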

[3] = biological target: T2, Alpha-1B adrenergic receptor (Homo sapiens, UniProt P35368); test: Agonist activity at human adrenergic Alpha-1B receptor expressed in CHO cells assessed as calcium mobilization by FLIPR; assay type: functional, cell-based
T2 sequence (P35368 whole entry): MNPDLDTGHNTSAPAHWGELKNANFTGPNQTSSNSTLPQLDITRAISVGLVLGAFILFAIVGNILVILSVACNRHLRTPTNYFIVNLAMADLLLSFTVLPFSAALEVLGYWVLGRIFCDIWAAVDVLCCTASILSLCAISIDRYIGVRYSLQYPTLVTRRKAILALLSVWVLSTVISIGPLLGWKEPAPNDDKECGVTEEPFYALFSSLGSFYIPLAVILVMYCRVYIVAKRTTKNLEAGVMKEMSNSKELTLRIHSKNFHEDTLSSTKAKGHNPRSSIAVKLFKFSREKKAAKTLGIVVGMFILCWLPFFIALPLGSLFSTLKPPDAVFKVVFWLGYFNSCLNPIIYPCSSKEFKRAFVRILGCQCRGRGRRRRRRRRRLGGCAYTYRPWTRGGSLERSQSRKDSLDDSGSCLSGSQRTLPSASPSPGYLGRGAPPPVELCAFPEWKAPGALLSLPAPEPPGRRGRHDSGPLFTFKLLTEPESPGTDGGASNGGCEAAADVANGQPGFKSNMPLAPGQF
Outline: (§2)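 Human alpha1B (clone 11) or alpha1D (clone 23) receptor stably expressed in Chinese hamster ovary cells; receptor activation read as Gq-coupled calcium mobilisation with a calcium-sensitive fluorescent dye on FLIPR. Eleven-point concentration-response curves; Emax given as percent of the response to 10 µM phenylephrine. Values are geometric means of at least two experiments.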

[4] = Apparent permeability from basolateral to apical side of MDCK cells expressing MDR1; assay type: ADME, cell-based, Canis lupus familiaris; conditions: dog, MDCK-MDR1; outline: as §1
[5] = biological target: T3, Alpha-1D adrenergic receptor (Homo sapiens, UniProt P25100); test: Agonist activity at human adrenergic Alpha-1D receptor expressed in CHO cells assessed as calcium mobilization by FLIPR; assay type: functional, cell-based; outline: as §2
T3 sequence (P25100 whole entry): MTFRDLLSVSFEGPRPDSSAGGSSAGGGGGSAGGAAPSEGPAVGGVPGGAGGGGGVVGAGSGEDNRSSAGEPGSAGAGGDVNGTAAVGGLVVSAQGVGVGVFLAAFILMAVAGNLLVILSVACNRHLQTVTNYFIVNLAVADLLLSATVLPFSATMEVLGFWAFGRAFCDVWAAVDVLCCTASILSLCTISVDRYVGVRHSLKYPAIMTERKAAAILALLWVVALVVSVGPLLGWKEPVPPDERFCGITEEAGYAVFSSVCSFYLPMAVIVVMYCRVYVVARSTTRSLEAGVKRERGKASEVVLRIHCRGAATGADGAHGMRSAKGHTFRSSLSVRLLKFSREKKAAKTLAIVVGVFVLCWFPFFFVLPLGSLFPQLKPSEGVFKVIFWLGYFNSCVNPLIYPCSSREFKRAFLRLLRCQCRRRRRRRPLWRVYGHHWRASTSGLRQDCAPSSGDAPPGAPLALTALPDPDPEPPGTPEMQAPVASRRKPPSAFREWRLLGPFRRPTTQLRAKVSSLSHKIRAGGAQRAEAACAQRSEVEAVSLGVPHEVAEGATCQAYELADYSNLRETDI

CYP1A2 = biological target: T4, CYP1A2 (Homo sapiens, UniProt P05177); test: Inhibition of CYP1A2 at 3 uM; assay type: ADME
T4 sequence (P05177 whole entry): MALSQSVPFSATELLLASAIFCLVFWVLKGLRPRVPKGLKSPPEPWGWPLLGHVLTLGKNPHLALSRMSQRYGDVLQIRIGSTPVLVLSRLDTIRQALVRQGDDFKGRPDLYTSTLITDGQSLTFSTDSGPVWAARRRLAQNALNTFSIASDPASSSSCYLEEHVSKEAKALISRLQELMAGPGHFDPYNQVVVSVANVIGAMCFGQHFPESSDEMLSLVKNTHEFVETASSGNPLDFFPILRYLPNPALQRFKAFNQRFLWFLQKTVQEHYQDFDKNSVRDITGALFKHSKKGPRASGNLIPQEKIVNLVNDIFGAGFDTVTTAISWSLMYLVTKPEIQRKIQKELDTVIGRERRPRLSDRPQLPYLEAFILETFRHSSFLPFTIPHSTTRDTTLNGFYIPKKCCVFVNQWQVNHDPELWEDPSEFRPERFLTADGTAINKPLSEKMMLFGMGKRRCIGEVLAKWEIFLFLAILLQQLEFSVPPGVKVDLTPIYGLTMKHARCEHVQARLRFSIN

[6] = biological target: T5, Alpha-2A adrenergic receptor (Homo sapiens, UniProt P08913); test: Inhibition of adrenergic alpha2A receptor
T5 sequence (P08913 whole entry): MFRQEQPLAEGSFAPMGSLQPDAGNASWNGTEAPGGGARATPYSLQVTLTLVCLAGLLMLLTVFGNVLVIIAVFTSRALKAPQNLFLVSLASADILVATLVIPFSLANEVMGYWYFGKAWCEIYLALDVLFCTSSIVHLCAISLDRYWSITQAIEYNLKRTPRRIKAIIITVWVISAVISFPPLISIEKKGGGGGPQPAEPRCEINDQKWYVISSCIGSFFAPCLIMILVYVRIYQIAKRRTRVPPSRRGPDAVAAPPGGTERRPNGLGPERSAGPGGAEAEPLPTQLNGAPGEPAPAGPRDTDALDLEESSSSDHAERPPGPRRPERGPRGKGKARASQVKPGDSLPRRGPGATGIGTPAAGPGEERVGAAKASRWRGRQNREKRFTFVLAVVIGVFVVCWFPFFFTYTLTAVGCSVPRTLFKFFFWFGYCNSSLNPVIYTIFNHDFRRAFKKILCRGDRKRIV

CYP2D6 = CYP2D6 (Homo sapiens, UniProt P10635); test: Inhibition of CYP2D6 at 3 uM; assay type: ADME
CYP2D6, sequence (P10635 whole entry): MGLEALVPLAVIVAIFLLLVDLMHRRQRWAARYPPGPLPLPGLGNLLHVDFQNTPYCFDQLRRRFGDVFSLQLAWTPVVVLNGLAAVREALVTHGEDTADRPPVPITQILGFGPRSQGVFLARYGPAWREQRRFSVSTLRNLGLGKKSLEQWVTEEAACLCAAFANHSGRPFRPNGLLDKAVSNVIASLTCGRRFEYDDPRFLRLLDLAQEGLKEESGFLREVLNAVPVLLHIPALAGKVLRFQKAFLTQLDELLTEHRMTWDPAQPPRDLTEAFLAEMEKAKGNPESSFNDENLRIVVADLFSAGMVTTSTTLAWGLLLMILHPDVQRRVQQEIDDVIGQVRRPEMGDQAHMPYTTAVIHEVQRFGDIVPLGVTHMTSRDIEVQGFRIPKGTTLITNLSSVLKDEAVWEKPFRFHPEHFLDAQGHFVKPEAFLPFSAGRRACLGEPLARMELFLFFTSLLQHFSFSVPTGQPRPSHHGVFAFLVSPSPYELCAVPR

CYP2C9 = CYP2C9 (Homo sapiens, UniProt P11712); test: Inhibition of CYP2C9 at 3 uM; assay type: ADME
CYP2C9, sequence (P11712 whole entry): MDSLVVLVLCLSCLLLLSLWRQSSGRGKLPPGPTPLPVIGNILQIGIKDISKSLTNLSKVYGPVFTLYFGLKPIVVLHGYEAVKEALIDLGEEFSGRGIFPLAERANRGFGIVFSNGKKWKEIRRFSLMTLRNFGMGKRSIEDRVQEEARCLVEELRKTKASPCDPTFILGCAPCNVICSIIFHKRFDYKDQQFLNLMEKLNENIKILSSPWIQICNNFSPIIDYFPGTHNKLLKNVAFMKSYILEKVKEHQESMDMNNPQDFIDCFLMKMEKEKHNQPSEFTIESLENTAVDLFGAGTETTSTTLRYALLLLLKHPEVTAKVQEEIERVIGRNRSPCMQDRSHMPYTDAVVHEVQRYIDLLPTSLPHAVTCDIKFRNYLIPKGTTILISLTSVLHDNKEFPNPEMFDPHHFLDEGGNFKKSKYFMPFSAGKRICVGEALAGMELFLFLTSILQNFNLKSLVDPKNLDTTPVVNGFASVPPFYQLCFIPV

[7] = biological target: Voltage-gated inwardly rectifying potassium channel KCNH2 (Homo sapiens, UniProt Q12809); test: Inhibition of human ERG up to 22 uM
Voltage-gated inwardly rectifying potassium channel KCNH2, sequence (Q12809 whole entry): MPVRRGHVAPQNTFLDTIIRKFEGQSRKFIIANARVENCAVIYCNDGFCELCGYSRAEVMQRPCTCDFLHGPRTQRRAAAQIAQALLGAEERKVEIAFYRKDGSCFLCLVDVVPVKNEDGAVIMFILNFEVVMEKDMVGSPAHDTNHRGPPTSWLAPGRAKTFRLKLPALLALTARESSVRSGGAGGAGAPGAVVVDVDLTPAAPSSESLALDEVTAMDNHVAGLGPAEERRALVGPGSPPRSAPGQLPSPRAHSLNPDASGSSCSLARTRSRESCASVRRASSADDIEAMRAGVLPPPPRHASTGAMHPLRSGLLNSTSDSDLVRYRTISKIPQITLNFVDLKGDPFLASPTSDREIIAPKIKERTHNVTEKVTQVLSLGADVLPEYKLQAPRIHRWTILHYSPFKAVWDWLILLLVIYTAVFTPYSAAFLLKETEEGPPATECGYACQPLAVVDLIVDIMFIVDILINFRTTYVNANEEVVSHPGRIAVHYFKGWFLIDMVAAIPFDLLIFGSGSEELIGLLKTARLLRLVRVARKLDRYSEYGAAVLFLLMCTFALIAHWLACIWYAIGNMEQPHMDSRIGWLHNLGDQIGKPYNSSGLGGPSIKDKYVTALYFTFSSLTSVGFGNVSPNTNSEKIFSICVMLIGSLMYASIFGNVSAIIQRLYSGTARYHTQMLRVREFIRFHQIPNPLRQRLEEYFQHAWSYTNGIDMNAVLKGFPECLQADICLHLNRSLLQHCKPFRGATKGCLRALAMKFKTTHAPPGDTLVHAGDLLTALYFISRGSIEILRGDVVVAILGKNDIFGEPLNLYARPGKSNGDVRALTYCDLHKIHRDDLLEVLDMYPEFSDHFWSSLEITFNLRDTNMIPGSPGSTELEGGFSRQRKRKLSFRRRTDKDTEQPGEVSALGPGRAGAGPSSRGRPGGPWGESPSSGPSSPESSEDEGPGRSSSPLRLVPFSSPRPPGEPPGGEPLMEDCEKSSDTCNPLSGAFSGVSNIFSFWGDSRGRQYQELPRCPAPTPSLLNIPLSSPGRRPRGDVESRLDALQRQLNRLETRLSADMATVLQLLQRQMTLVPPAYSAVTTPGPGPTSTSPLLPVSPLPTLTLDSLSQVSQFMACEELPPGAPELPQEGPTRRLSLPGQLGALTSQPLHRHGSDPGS

[8] = Lipophilicity, log D at pH 7.4; conditions: buffer
CYP3A4 = CYP3A4 (Homo sapiens, UniProt P08684); test: Inhibition of CYP3A4 at 3 uM; assay type: ADME
CYP3A4, sequence (P08684 whole entry): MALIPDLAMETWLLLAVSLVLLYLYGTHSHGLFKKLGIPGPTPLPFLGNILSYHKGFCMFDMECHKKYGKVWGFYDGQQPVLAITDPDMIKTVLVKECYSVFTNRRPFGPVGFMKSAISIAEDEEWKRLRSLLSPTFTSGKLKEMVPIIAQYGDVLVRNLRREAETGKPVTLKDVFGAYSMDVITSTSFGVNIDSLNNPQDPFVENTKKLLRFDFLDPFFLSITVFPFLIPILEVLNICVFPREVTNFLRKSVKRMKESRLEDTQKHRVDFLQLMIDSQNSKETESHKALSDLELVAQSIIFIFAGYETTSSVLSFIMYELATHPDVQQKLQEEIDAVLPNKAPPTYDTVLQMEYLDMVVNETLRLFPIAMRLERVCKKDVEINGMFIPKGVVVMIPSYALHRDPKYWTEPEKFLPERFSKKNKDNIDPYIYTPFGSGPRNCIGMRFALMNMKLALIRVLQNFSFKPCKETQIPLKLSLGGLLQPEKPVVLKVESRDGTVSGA

[9] = Intrinsic clearance in human liver microsomes; assay type: ADME, Microsome

- EC50 [1]: 1 nM
- Papp A→B [2]: 34 ×10⁻⁶ cm/s
- EC50 [3]: > 10 µM
- Papp B→A [4]: 39 ×10⁻⁶ cm/s
- EC50 [5]: > 2600 nM
- inhibition at 3 µM (CYP1A2): < 10%
- Ki [6]: > 2780 nM
- inhibition at 3 µM (CYP2D6): < 10%
- inhibition at 3 µM (CYP2C9): < 10%
- logD [8]: 1.3
- inhibition at 3 µM (CYP3A4): < 10%
- microsomal CLint [9]: < 8 µL/min/mg
SMILES: Fc1ccc(-c2cncnc2)c(C2Cc3nccn3C2)c1 (stereo not drawn)
- inhibition (INH) [7]: Not Active
